Bioassay records: PubChem, several laboratories
CaV13 ICDI inh – Primary screen for inhibitors of IQ motif and Ca2+-dependent inactivation inhibitor domain binding in CACNA1D, Förster resonance energy transfer in living cells, …; AID 743397; actives 0.098% (n = 340,000); HEK cells, CFP/YFP FRET ICDI-IQ, plate reader, 10 min; percent FRET-ratio fall versus neutral wells; inhibition, % at 12.3 µM;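 active means mean replicate inhibition of at least 30% and at least 1% of replicates passing that level; inconclusive means only one of the two criteria is met; inactive means neither criterion is met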;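 further: 0% = median of the neutral control wells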
Hck-Nef inh – inhibitors of Nef-activated human Hck kinase, primary screen, biochemical, Z-Lyte FRET, 384-well, Hck-YEEI; Recombinant Hck-YEEI plus Nef, Z-Lyte FRET kinase assay; inhibition, % at 20 µM; actives 0.68% (n = 220,000); AID 463187, 2010;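 active means Hck-Nef kinase inhibition above about 50%, limit read from the data; inactive means inhibition below that limit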;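 further: 0% = DMSO with Hck plus Nef and 100% = Hck alone without Nef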
Target sequence (P08631 whole entry, looked up): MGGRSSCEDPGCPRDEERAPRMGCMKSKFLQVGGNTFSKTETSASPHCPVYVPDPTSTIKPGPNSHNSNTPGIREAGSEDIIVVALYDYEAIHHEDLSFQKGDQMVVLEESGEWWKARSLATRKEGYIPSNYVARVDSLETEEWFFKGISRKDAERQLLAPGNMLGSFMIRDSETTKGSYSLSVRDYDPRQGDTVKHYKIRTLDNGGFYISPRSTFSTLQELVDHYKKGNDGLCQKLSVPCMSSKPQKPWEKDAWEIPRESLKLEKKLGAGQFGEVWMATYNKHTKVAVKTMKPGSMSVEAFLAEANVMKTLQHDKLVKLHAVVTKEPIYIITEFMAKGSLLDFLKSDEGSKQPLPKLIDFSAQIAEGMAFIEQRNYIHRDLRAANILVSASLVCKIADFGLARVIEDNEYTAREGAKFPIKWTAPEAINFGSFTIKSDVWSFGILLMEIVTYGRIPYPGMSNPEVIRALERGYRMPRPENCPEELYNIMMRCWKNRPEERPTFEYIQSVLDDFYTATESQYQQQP
RanGTP-Impb inh – inhibitors of RanGTP-importin-beta interaction, primary screen, biochemical, FRET, CFP-Ran, YFP-importin-beta, homogeneous. Ran GTPase (GTP-bound) - importin-beta complex. cell-free CFP-Ran/YFP-importin-beta FRET ratio. inhibition, % (test concentration not listed). actives 1.1% (n = 300,000);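 active means more than half of the replicate wells show a fall in the fluorescence ratio signal beyond about 16%, limit read from the data, passing the limit was not always enough; inconclusive means exactly half of the replicate wells pass the set limit; inactive means fewer than half of replicates pass the limit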;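 further: 0% = DMSO wells and 100% = Ran loaded with GDP instead of GTP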
Runt-CBFb FRET – inhibitors of RUNX1 Runt–CBFb binding, primary screen, biochemical, FRET, Cerulean-Runt, Venus-CBFb, uHTS; Runt-related transcription factor 1 (Homo sapiens) + Core-binding factor subunit beta …; Cerulean-Runt/Venus-CBFb FRET ratio 530/480, 1 h; inhibition, % at 20 µM; actives 0.46% (n = 220,000); AID 1496, 2009;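 active means inhibition over about 50% at 20 µM in the single-dose screen, limit read from the data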;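 further: 0% = DMSO wells and 100% = excess unlabeled CBFb competitor control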
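Assay system: Cerulean-Runt domain fusion protein, energy donor; Signal: fluorescence energy transfer, 422 nm excitation, 530/480 nm emission; Timing: 1 h compound exposure, room temperature; Control set: unlabeled CBFb; Medium: Tris buffer pH 7.5 with salts and BSA; Compound: single test concentration of 20 µM, 1% DMSO final; Probe or stimulus: Venus-CBFb 100 nM.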
Runt-SMMHC FRET – inhibitors of RUNX1 Runt–CBFb-SMMHC binding, primary screen, biochemical, FRET, Cerulean-Runt, Venus-CBFb-SMMHC, uHTS. Runt-related transcription factor 1 (Homo sapiens) + Core-binding factor subunit beta …. Cerulean-Runt/Venus-CBFb-SMMHC FRET ratio 530/480, 1 h. inhibition, % at 20 µM. actives 0.74% (n = 220,000);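 active means mean inhibition across duplicate retests at 20 µM reaching about 50%, limit read from the data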;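 further: 0% = DMSO wells and 100% = wells with excess untagged CBFb-SMMHC; inhibitors lower the FRET ratio by blocking Runt binding to CBFb-SMMHC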
Hck Nef conf – retest of Hck:Nef kinase inhibitor hits, confirmation, biochemical, Z-Lyte FRET, 384-well, p-Tyr peptide counterscreen. Recombinant Hck-YEEI:Nef, Z-Lyte FRET kinase assay. shares compounds with Hck-Nef inh. actives 28% (n = 1,300). calls only at 10 µM;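 active means average inhibition of at least 50%, with Z-scores no higher than 3 in both the phospho-tyrosine peptide and fluorescence counterscreens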
* hit, by the source's call; i = inactive; ? = inconclusive; · = no result shown; + = active, no number. An excerpt weighted towards active compounds, which were near 1.5% of everything screened.

SMILES	CaV13 ICDI inh	Hck-Nef inh	RanGTP-Impb inh	Runt-CBFb FRET	Runt-SMMHC FRET	Hck Nef conf
CSc1nccc(-c2sc(SC)c(C#N)c2-c2ccccc2)n1	-4.2	-10.7	1.3	1.9	1.9	·
c1ccc(COc2ccc(Nc3ncnc4nc[nH]c34)cc2)cc1	-5.3	68.5*	-2.4	0.2	-3.0	+
O=[N+]([O-])c1ccccc1NC(=S)N/N=C/c1ccc(O)c(O)c1	-4.8	86.7*	-1.6	11.4	6.2	i
Cc1c(N=C2C=CC(=O)c3ccccc32)c(=O)n(-c2ccccc2)n1C	-0.6	50.6*	-1.6	12.2	4.4	i
CCOC(=O)/C(=N\O)C1=NC(C)(C)Cc2ccccc21	-17.4	6.5	0.3	-3.2	-6.3	·
O=c1oc2c(O)cccc2cc1-c1nc2ccccc2[nH]1	33.7*	·	132.6*	·	·	·
CC(=O)Nc1cccc(NC(=O)c2cc(-c3cccnc3)nc3ccc(Br)cc23)c1	-7.2	1.5	3.5	-0.1	-11.5	·
COc1ccccc1Nc1nc2ccc(C)cc2cc1C#N	-11.5	2.1	9.3	-8.7	-71.9	·
Cc1ccc(-c2nc3ccccc3s2)cc1NC(=O)c1cc(-n2cnnc2)ccc1Cl	-6.7	91.3*	-1.2	·	-3.5	i
Cc1ccc(NC(=O)CN(C)CC(=O)Nc2ccc(N3CCOCC3)cc2)c([N+](=O)[O-])c1	-3.5	3.5	-1.8	1.4	-6.8	·
Cc1cc(C)cc(NC(=S)N2CCC(NC(=O)C3CC3)CC2)c1	-5.0	·	-0.2	·	·	·
CCOC(=O)CN(C)Cc1cn(C)nc1-c1ccc(Oc2ccccc2)cc1	-3.2	·	-3.0	·	·	·
CCN(CC)c1ccc(/C=C2/C(=O)c3ccc(C(=O)O)cc3C2=O)cc1	-16.8	55.4*	·	-30.6	-92.1	i
CC(C)(C)n1cn[nH]c1=S	-12.8	11.3	1.1	1.9	0.5	·
CC(=O)c1cccc(S(=O)(=O)N2CCCC(c3nc4c(nnn4Cc4ccccc4Cl)c(=O)[nH]3)C2)c1 (centres undefined)	-7.1	·	1.1	·	·	·
CCC1(c2ccccc2)NC(=O)N(CC(=O)NCc2ccc(OC)cc2)C1=O (centres undefined)	-5.8	·	-0.4	·	·	·
COc1ccc(N=c2oc3cc(O)ccc3cc2C(=O)Nc2ccccn2)cc1OC	5.4	84.0*	5.1	54.6*	92.5*	i
Cc1ccc(-c2nc(N)s[n+]2-c2ccccc2)cc1	22.7	101.0*	5.8	9.3	65.1*	+
COc1ccc2c(CCNC(N)=S)c[nH]c2c1	-6.4	7.8	-18.2	-1.3	-1.3	·
CCC(=O)NCCCNc1nc2c(C)cccc2cc1C#N	45.6*	44.3	41.2*	9.1	33.5	·
COc1ccc(-c2cc3ccccc3oc2=O)cc1NC(=S)NC(=O)c1ccc2c(c1)OCCO2	-4.2	50.6*	?	·	-43.0	+
CCOC(=O)c1c(-c2ccccc2)csc1NC(=O)c1cccc(N2C(=O)CCC2=O)c1	-5.3	0.5	-1.3	-1.4	-6.4	·
COc1ccc(S(=O)(=O)Nc2ccc(Cc3ccncc3)cc2)cc1C	·	·	0.1	·	·	·
CC1=NNC(=O)/C1=C\c1cn(-c2ccccc2)nc1-c1cccs1	-7.2	99.2*	-3.4	4.8	-10.9	+
COc1ccc(Nc2ccnc(Nc3ccc(OC)cc3)n2)cc1	-3.2	88.3*	5.0	-3.1	2.4	+
SMILES	CaV13 ICDI inh	Hck-Nef inh	RanGTP-Impb inh	Runt-CBFb FRET	Runt-SMMHC FRET	Hck Nef conf
O=C(Nn1cnc2ccccc2c1=O)c1ccc(Cl)c([N+](=O)[O-])c1	-2.9	·	-0.2	·	·	·
C/C(=N\NC(=O)c1ccncc1)c1ccc(N2CCOCC2)cc1	-1.4	·	·	·	·	·
CSc1nsc(/C=C/Nc2ccc(F)cc2F)c1C#N	·	51.1*	·	10.2	5.5	i
Cc1c(Cl)cccc1NS(=O)(=O)c1ccc2c(c1)C1C=CCC1C(c1ccc(C(=O)O)cc1)N2 (centres undefined)	·	63.0*	·	-21.2	-131.0	+
Cc1ccc(N(CC(=O)NC2CCCCC2)C(=O)CNC(=O)c2ccco2)cc1C	-5.3	·	0.9	·	·	·
CCOC(=O)C1CCCN(c2nc3c(C)cccn3c(=O)c2/C=C(\C#N)C(=O)NCc2ccco2)C1 (centres undefined)	-5.0	7.6	-0.6	120.6*	4.5	·
COc1ncnc2c1ncn2CCCN1CCN(c2ccccn2)CC1	-6.3	·	·	·	·	·
O=C(N/N=C/c1ccc(Cl)c([N+](=O)[O-])c1)c1cc(-c2ccc3c4c(cccc24)CC3)n[nH]1	-2.8	61.6*	-1.0	-2.7	-3.3	i
COC(=O)/C(C#N)=C/c1c(Oc2cccc(C)c2)nc2ccccn2c1=O	-9.2	26.6	6.4	3.2	15.5	·
COc1cccc(N2CC(C(=O)Nc3nnc(SCC(=O)Nc4cc(C)on4)s3)CC2=O)c1 (centres undefined)	-7.2	52.0*	-4.1	-8.8	-5.8	+
O=C(N/N=C/c1ccc(-c2cccc([N+](=O)[O-])c2)o1)c1cccs1	-12.5	30.8	5.6	2.0	0.1	·
CCc1cc2c(=O)c(-c3nc4ccccc4[nH]3)coc2c(CN2CCCCC2)c1O	-15.1	16.4	-2.3	-1.4	3.3	·
N#Cc1c(-c2cccs2)nc(SCc2ccc(Cl)cc2)[nH]c1=O	-5.5	69.4*	-3.2	-1.3	-11.1	+
C=CCN(CC=C)C(=O)c1cc(Cl)ccc1[N+](=O)[O-]	-4.2	64.4*	0.4	0.7	-1.9	i
O=C(CN1C(=O)NC2(CCCC2)C1=O)OCCOc1ccc(Cl)cc1	-5.6	·	-5.3	·	·	·
CC1(C)CC(=O)C2=C(C1)OC(N)=C(C#N)[C@@H]2c1ccccc1[N+](=O)[O-]	178.8*	-0.3	49.0*	94.1*	49.7	·
N#Cc1ccc(/C=C\c2nccc3c2[nH]c2ccccc23)cc1	38.1*	57.3*	102.7*	16.9	89.6	i
COc1ccc(/C(N)=N/OC(=O)CC2CCCCC2)cc1	-2.7	·	0.1	·	·	·
CCC(=O)Nc1cc(-c2cc3ccccc3oc2=O)ccc1OC	-2.2	5.4	0.5	-0.8	-1.1	·
O=Cc1cc(N=Nc2ccccc2Cl)ccc1O	-17.4	56.6*	-4.4	-5.3	-2.8	+
Cc1c(C(=O)NC2=NCCS2)oc2ccccc12	-6.8	-1.0	-0.3	-0.7	-1.9	·
O=C(/C=C/c1ccco1)NC(=S)Nc1ccccc1O	-4.6	53.7*	-3.6	-17.6	-82.2	+
CCCCC(CC)Cn1c2nc3ccccc3nc2c2c(=N)oc(C)nc21 (centres undefined)	·	57.2*	-1.4	-1.9	-4.6	i
Cc1ccccc1C(=O)Nc1nc2c(C)csc2c(=O)s1	8.1	78.3*	-1.1	7.3	16.4	i
